Molecular target: Tyrosine-protein kinase Fyn (Homo sapiens, UniProt P06241)
Assay: Inhibition of Fyn protein kinase
Conditions: not given
In short: (§1)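 Continuous coupled assay (pyruvate kinase/lactate dehydrogenase with PEP and NADH), run under the same conditions as the GST-Lck assay. Inhibitor was added in DMSO and the reaction started with ATP. Fluorescence was followed and rates were fitted by nonlinear least squares to derive Ki.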

Chain of Tyrosine-protein kinase Fyn (P06241 whole entry): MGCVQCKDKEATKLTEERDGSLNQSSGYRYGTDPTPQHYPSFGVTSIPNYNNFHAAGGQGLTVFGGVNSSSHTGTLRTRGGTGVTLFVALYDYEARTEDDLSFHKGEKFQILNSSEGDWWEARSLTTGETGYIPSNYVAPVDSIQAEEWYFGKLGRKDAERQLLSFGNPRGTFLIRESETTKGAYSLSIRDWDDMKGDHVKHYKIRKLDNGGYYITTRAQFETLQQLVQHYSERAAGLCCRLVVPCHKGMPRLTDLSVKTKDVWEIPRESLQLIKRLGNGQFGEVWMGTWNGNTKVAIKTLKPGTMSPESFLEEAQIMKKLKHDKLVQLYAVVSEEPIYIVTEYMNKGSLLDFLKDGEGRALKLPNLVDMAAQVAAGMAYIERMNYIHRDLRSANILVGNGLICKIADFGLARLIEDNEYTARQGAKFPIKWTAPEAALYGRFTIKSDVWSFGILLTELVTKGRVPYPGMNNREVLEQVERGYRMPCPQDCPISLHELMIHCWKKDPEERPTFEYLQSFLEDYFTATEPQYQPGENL

Ki | Structure (SMILES)
8.8 nM | CNc1cc(Nc2nc3ccc(C(=O)Nc4c(C)cccc4Cl)cc3s2)ncn1
100 nM | Cc1cccc(Cl)c1NC(=O)c1ccc2nc(NC(=O)NC(C)(C)C)sc2c1
1.1 nM | Cc1cc(Nc2nc3ccc(C(=O)Nc4c(C)cccc4Cl)cc3s2)nc(NCC2CCCO2)n1 (stereo not given)

Structure (SMILES) | Ki
Cc1cccc(Cl)c1NC(=O)c1ccc2nc(Nc3cccc(NCCO)n3)sc2c1 | 2.4 nM
Cc1cc(Nc2nc3ccc(C(=O)Nc4c(C)cccc4Cl)cc3s2)nc(NCCO)n1 | 4 nM

Molecular target: Proto-oncogene tyrosine-protein kinase Src (Homo sapiens, UniProt P12931)
Assay: Inhibition of Src protein tyrosine kinase
Conditions: not given
In short: as §1

Chain of Proto-oncogene tyrosine-protein kinase Src (P12931 2-536 limits assumed): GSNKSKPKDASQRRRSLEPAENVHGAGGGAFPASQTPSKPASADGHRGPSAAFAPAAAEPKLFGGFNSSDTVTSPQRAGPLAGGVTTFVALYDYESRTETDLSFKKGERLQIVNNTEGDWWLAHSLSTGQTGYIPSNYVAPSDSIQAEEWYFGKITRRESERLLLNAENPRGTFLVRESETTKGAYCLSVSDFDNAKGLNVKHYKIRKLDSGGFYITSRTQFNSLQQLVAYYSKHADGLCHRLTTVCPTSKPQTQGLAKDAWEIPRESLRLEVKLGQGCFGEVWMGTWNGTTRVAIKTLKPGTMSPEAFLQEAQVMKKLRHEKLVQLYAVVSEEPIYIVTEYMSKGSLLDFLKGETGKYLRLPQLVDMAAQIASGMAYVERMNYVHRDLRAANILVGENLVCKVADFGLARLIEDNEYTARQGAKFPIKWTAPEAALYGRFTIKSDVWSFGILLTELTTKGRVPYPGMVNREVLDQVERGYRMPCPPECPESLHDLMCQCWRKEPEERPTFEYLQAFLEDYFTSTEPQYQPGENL

Ki | Structure (SMILES)
17 nM | CNc1cc(Nc2nc3ccc(C(=O)Nc4c(C)cccc4Cl)cc3s2)ncn1
333 nM | Cc1cccc(Cl)c1NC(=O)c1ccc2nc(NC(=O)NC(C)(C)C)sc2c1
3.2 nM | Cc1cc(Nc2nc3ccc(C(=O)Nc4c(C)cccc4Cl)cc3s2)nc(NCC2CCCO2)n1 (stereo not given)

Structure (SMILES) | Ki
Cc1cccc(Cl)c1NC(=O)c1ccc2nc(Nc3cccc(NCCO)n3)sc2c1 | 13 nM
Cc1cc(Nc2nc3ccc(C(=O)Nc4c(C)cccc4Cl)cc3s2)nc(NCCO)n1 | 10 nM

Tested on: not listed separately
Assay: Inhibition of anti-CD3, anti-CD28 induced PBL T-cell proliferation
Type: functional
Conditions: Homo sapiens

Structure (SMILES) | IC50
CNc1cc(Nc2nc3ccc(C(=O)Nc4c(C)cccc4Cl)cc3s2)ncn1 | 690 nM
Cc1cccc(Cl)c1NC(=O)c1ccc2nc(NC(=O)NC(C)(C)C)sc2c1 | 1100 nM
Cc1cccc(Cl)c1NC(=O)c1ccc2nc(Nc3cccc(NCCO)n3)sc2c1 | 475 nM
Cc1cc(Nc2nc3ccc(C(=O)Nc4c(C)cccc4Cl)cc3s2)nc(NCC2CCCO2)n1 (stereo not given) | 262 nM
Cc1cc(Nc2nc3ccc(C(=O)Nc4c(C)cccc4Cl)cc3s2)nc(NCCO)n1 | 329 nM

Molecular target: T1, Tyrosine-protein kinase Lck (Homo sapiens, UniProt P06239)
Assay: Inhibition of human p56 Lck tyrosine kinase
Conditions: not given

T1 sequence (P06239 whole entry): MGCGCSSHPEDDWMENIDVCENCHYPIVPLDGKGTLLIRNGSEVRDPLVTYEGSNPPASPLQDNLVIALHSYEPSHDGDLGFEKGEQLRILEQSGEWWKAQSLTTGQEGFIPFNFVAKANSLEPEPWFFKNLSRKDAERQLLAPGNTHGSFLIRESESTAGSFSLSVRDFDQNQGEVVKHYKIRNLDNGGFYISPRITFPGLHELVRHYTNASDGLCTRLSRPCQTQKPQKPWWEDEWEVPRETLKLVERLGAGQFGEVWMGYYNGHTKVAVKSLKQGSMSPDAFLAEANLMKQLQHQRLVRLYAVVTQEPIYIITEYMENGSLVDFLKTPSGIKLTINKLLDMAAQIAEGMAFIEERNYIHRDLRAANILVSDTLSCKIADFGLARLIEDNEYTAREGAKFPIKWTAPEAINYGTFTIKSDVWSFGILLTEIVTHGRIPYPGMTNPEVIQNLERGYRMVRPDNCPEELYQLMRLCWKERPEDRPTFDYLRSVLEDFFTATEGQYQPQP

IC50 | Structure (SMILES)
84 nM | Cc1cccc(Cl)c1NC(=O)c1ccc2nc(Nc3ccccn3)sc2c1
> 3100 nM | Cc1cc(C)c(NC(=O)c2ccc3nc(Nc4ncc[nH]4)sc3c2)c(C)c1
> 3100 nM | Cc1cc(C)c(NC(=O)c2ccc3nc(Nc4nccs4)sc3c2)c(C)c1
> 3100 nM | Cc1cc(C)c(NC(=O)c2ccc3nc(NCC4CC4)sc3c2)c(C)c1
9 nM | Cc1cccc(Cl)c1NC(=O)c1ccc2nc(Nc3cc(CN(C)C)ccn3)sc2c1
> 3100 nM | Cc1cc(C)c(NC(=O)c2ccc3nc(Nc4cccnc4)sc3c2)c(C)c1
20 nM | Cc1cccc(Cl)c1NC(=O)c1ccc2nc(Nc3cc(Cl)ncn3)sc2c1
32 nM | Cc1ccnc(Nc2nc3ccc(C(=O)Nc4c(C)cc(C)cc4C)cc3s2)c1
27 nM | Cc1cccc(Cl)c1NC(=O)c1ccc2nc(Nc3ccncn3)sc2c1
1740 nM | Cc1cc(C)c(NC(=O)c2ccc3nc(Nc4ccccc4)sc3c2)c(C)c1
53 nM | Cc1cc(C)c(NC(=O)c2ccc3nc(Nc4cc(C)nc(C)n4)sc3c2)c(C)c1
9 nM | Cc1cccc(Nc2nc3ccc(C(=O)Nc4c(C)cccc4Cl)cc3s2)n1
180 nM | Cc1cc(C)c(NC(=O)c2ccc3nc(Nc4cccc(C)n4)sc3c2)c(C)c1
138 nM | Cc1cc(C)c(NC(=O)c2ccc3nc(Nc4ccccn4)sc3c2)c(C)c1
7 nM | CNCc1cc(Nc2nc3ccc(C(=O)Nc4c(C)cccc4Cl)cc3s2)nc(C)n1
6 nM | CC(=O)NCCNc1cc(Nc2nc3ccc(C(=O)Nc4c(C)cccc4Cl)cc3s2)ncn1
20 nM | CNc1nccc(Nc2nc3ccc(C(=O)Nc4c(C)cccc4Cl)cc3s2)n1
2 nM | CNc1cc(Nc2nc3ccc(C(=O)Nc4c(C)cccc4Cl)cc3s2)ncn1
6 nM | Cc1cccc(Cl)c1NC(=O)c1ccc2nc(Nc3cccc(NCC(C)(C)N)n3)sc2c1
5 nM | CCc1cc(Nc2nc3ccc(C(=O)Nc4c(C)cccc4Cl)cc3s2)ncn1
17 nM | Cc1cnc(Nc2nc3ccc(C(=O)Nc4c(C)cc(C)cc4C)cc3s2)c(C)c1
> 3100 nM | Cc1cc(C)c(NC(=O)c2ccc3nc(Nc4ccncc4)sc3c2)c(C)c1
1590 nM | Cc1cccc(Cl)c1NC(=O)c1ccc2nc(Nc3ccn[nH]3)sc2c1
> 3100 nM | Cc1cccc(Cl)c1NC(=O)c1ccc2nc(Nc3ncc[nH]3)sc2c1
8 nM | Cc1cccc(Cl)c1NC(=O)c1ccc2nc(Nc3cc(NCCO)ncn3)sc2c1

IC50 | Structure (SMILES)
403 nM | Cc1cc(C)c(NC(=O)c2ccc3nc(Nc4ccncn4)sc3c2)c(C)c1
2 nM | Cc1cccc(Cl)c1NC(=O)c1ccc2nc(Nc3cccc(N)n3)sc2c1
20 nM | Cc1ccnc(Nc2nc3ccc(C(=O)Nc4c(C)cccc4Cl)cc3s2)c1
2 nM | CC(=O)NCCNc1cccc(Nc2nc3ccc(C(=O)Nc4c(C)cccc4Cl)cc3s2)n1
> 3100 nM | Cc1cc(C)c(NC(=O)c2ccc3nc(Nc4ncccc4C)sc3c2)c(C)c1
20 nM | Cc1cc(Nc2nc3ccc(C(=O)Nc4c(C)cccc4Cl)cc3s2)nc(C)n1
77 nM | CCc1cc(Nc2nc3ccc(C(=O)Nc4c(C)cc(C)cc4C)cc3s2)ncn1
6 nM | Cc1cc(Nc2nc3ccc(C(=O)Nc4c(C)cccc4Cl)cc3s2)nc(NCC(C)(C)O)n1
35 nM | Cc1ccc(Nc2nc3ccc(C(=O)Nc4c(C)cccc4Cl)cc3s2)nc1
21 nM | Cc1cc(Nc2nc3ccc(C(=O)Nc4c(C)cccc4Cl)cc3s2)ncn1
327 nM | Cc1cccc(Cl)c1NC(=O)c1ccc2nc(Nc3ccccc3)sc2c1
3 nM | Cc1cccc(Cl)c1NC(=O)c1ccc2nc(Nc3ccnc(NCCO)n3)sc2c1
8 nM | Cc1cc(C)nc(Nc2nc3ccc(C(=O)Nc4c(C)cccc4Cl)cc3s2)c1
31 nM | Cc1cccc(Cl)c1NC(=O)c1ccc2nc(Nc3ccnc(Cl)n3)sc2c1
> 3100 nM | Cc1cc(C)c(NC(=O)c2ccc3nc(Nc4cnc[nH]4)sc3c2)c(C)c1
235 nM | Cc1cc(C)c(NC(=O)c2ccc3nc(Nc4cnccn4)sc3c2)c(C)c1
403 nM | Cc1cccc(Cl)c1NC(=O)c1ccc2nc(Nc3cc(N)ccn3)sc2c1
1890 nM | Cc1cc(C)c(NC(=O)c2ccc3nc(Nc4nccnn4)sc3c2)c(C)c1
> 3100 nM | Cc1cc(C)c(NC(=O)c2ccc3nc(Nc4nc[nH]n4)sc3c2)c(C)c1
13 nM | COc1cc(Nc2nc3ccc(C(=O)Nc4c(C)cccc4Cl)cc3s2)ncn1
8 nM | Cc1cccc(Cl)c1NC(=O)c1ccc2nc(Nc3cc(N)ncn3)sc2c1
1 nM | Cc1cc(Nc2nc3ccc(C(=O)Nc4c(C)cccc4Cl)cc3s2)nc(NCC2CCCO2)n1 (stereo not given)
10 nM | Cc1cccc(Cl)c1NC(=O)c1ccc2nc(Nc3cccc(CN(C)C)n3)sc2c1
5 nM | CCc1ccnc(Nc2nc3ccc(C(=O)Nc4c(C)cccc4Cl)cc3s2)c1
72 nM | Cc1ccc(Nc2nc3ccc(C(=O)Nc4c(C)cc(C)cc4C)cc3s2)nc1

Structure (SMILES) | IC50
Cc1cccc(Cl)c1NC(=O)c1ccc2nc(NN3C=CC=CN3)sc2c1 | 41 nM
Cc1nc(CN2CCOCC2)cc(Nc2nc3ccc(C(=O)Nc4c(C)cccc4Cl)cc3s2)n1 | 6 nM
Cc1cc(C)c(NC(=O)c2ccc3nc(Nc4ncccn4)sc3c2)c(C)c1 | > 3100 nM
Cc1cccc(Cl)c1NC(=O)c1ccc2nc(Nc3cnccn3)sc2c1 | 15 nM
Cc1cccc(Cl)c1NC(=O)c1ccc2nc(Nc3cccc(CN4CCOCC4)n3)sc2c1 | 13 nM
Cc1cc(Nc2nc3ccc(C(=O)Nc4c(C)cccc4Cl)cc3s2)nc(CN2CCOCC2)n1 | 10 nM
Cc1cccc(Cl)c1NC(=O)c1ccc2nc(Nc3cc(CN4CCOCC4)ccn3)sc2c1 | 1 nM
CNN1CCN(Cc2ccnc(Nc3nc4ccc(C(=O)Nc5c(C)cccc5Cl)cc4s3)c2)CC1 | 1 nM
Cc1cccc(Cl)c1NC(=O)c1ccc2nc(Nc3cccc(NCCO)n3)sc2c1 | 0.5 nM
Cc1cc(Nc2nc3ccc(C(=O)Nc4c(C)cccc4Cl)cc3s2)nc(NCCO)n1 | 2 nM

Molecular target: T1, Tyrosine-protein kinase Lck
Assay: Inhibition of p56 Lck tyrosine kinase
Conditions: not given

Ki | Structure (SMILES) | IC50
6.6 nM | CNc1cc(Nc2nc3ccc(C(=O)Nc4c(C)cccc4Cl)cc3s2)ncn1 | –
5.5 nM | Cc1cccc(Cl)c1NC(=O)c1ccc2nc(NC(=O)NC(C)(C)C)sc2c1 | –
0.54 nM | Cc1cc(Nc2nc3ccc(C(=O)Nc4c(C)cccc4Cl)cc3s2)nc(NCC2CCCO2)n1 (stereo not given) | –
– | Cc1cc(Nc2nc3ccc(C(=O)Nc4c(C)cccc4Cl)cc3s2)nc(NCCO)n1 | 1.1 nM

Structure (SMILES) | Ki | IC50
Cc1cccc(Cl)c1NC(=O)c1ccc2nc(Nc3cccc(NCCO)n3)sc2c1 | 0.9 nM | –

— ChEMBL document CHEMBL1146618, “Discovery of 2-amino-heteroaryl-benzothiazole-6-anilides as potent p56(lck) inhibitors” (Bioorg Med Chem Lett, 2003)
